The source made the active and inactive calls.

A word on the ED50: it is the dose at which the effect has come halfway, by size or by number of responders. The LD50 is the dose at which mortality reaches 50%. The TD50 is the 50% point of the dose-response relation for the toxic effect studied. What is called Ki is the dissociation constant of the complex between target and ligand, obtained from inhibition or displacement.

Series [1] deals with Mus musculus. The series can be described thus: Effective dose (ED50) was determined in sc Met (pentylenetetrazole) seizure threshold test; I = Inactive at all doses including 600 mg/kg. In kind it is functional, organism-based. Also noted: dose 600 mg/kg. The method in brief:
(§1)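 ADD Program screen in mice. Doses of 30, 100, 300 and 600 mg/kg were given, four animals per dose, with tests at 30 min and at 4 h. sc Met endpoint: no threshold seizure (single clonic spasm of 5 s) after an sc convulsant dose 99 of pentylenetetrazol. Rotorod assessed acute neurotoxicity. ED50/TD50 were estimated graphically; Litchfield-Wilcoxon 95% confidence limits were added for selected cases.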

The subject of series [2] is Mus musculus. The series can be described thus: Evaluated for seizure threshold test at a dose 30 mg/kg & MMT is the maximal metrazole threshold to tonic flexion; I = Inactive. Also noted: dose 30 mg/kg. The format is functional, organism-based. Put shortly: (§2)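 0.5% pentylenetetrazol (with 0.9% NaCl and 0.001% heparin) was infused into a lateral tail vein at 6.31 μL/s. Time to 3 s of persistent clonus (MST) or hindlimb tonic flexion (MMT) was converted to mg/kg infused. Tested at 0.5 h (some at 4 h or 1 h). Results are % change from controls, by Student's t test.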

For series [3], the system named is Mus musculus. The experiment in a line: Evaluated for seizure threshold test at a dose 30 mg/kg & MST is the metrazole seizure threshold to persistent clonus. In kind it is functional. Put shortly: (§3)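 At 0.5 h (some at 1 or 4 h), 0.5% pentylenetetrazol in 0.9% NaCl with 0.001% heparin was infused into the tail vein at 6.31 μL/s. Time to 3 s persistent clonus (MST) or tonic flexion (MMT) was converted to mg/kg, reported as % change vs controls, Student's t test.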

A short description of series [4]: Compound was evaluated for median lethal dose. The format is ADME, organism-based. The following applies: mouse, in vivo.
A short description of series [5]: Compound was determined in rotarod test and expressed as TD50. The format is ADME, organism-based. The following applies: mouse, in vivo. The method in brief:
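ADD Program screen in mice. Doses of 30, 100, 300 and 600 mg/kg were given, four animals per dose, with tests at 30 min and at 4 h. sc Met endpoint: no threshold seizure (single clonic spasm of 5 s) after an sc convulsant dose 99 of pentylenetetrazol. Rotorod assessed acute neurotoxicity.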
In general terms: In the rotarod test animals must keep their balance on a rotating rod.

For series [6], the system named is Mus musculus. The experiment in a line: Effective dose (ED50) was determined in sc Met (pentylenetetrazole) seizure threshold test; I = Inactive. The format is functional, organism-based. The method in brief: as §1
Series [7] relates to Mus musculus. The experiment in a line: Evaluated for seizure threshold test at a dose 25 mg/kg &MMT is the maximal metrazole threshold to tonic flexion; I = Inactive. The format is functional, organism-based. Also noted: dose 25 mg/kg. Put shortly:
as §2

Series [8] relates to Mus musculus. The series can be described thus: Evaluated for seizure threshold test at a dose 25 mg/kg &MST is the metrazole seizure threshold to persistent clonus; I = Inactive. More on the design: dose 25 mg/kg. The format is functional, organism-based. Put shortly: as §2
The species named for series [9] is Mus musculus. The series can be described thus: Compound was determined in rotarod test and expressed as TD50; I = Inactive. The format is ADME, organism-based. The following applies: in vivo. The method in brief: as §1
In series [10] the target is GABA-A receptor; anion channel. The series can be described thus: Binding affinity for umolar GABA-A central benzodiazepine receptor. The format is protein-complex assay, Mus musculus.
The test system of series [11] is Mus musculus. The series can be described thus: Effective dose (ED50) was determined in sc Met (pentylenetetrazole) seizure threshold test. The format is functional. The method in brief: as §1
Series [12] relates to Mus musculus. The experiment in a line: Evaluated for seizure threshold test at a dose 0.2 mg/kg &MMT is the maximal metrazole threshold to tonic flexion. In kind it is functional. The method in brief:
as §3

The test system of series [13] is Mus musculus. The experiment in a line: Evaluated for seizure threshold test at a dose 0.2 mg/kg &MST is the metrazole seizure threshold to persistent clonus. In kind it is functional. The method in brief:
as §3

Series [14] concerns Mus musculus. The series can be described thus: Evaluated for seizure threshold test at a dose 1 mg/kg &MMT is the maximal metrazole threshold to tonic flexion. In kind it is functional. The method in brief: as §3
For series [15], the system named is Mus musculus. The series can be described thus: Evaluated for seizure threshold test at a dose 1 mg/kg &MST is the metrazole seizure threshold to persistent clonus. In kind it is functional. The method in brief: as §3
Series [16] relates to GABA-A receptor; anion channel. The experiment in a line: Inhibition of binding to GABA-A central benzodiazepine receptor (Inactive). The format is protein-complex assay, Mus musculus.
The test system of series [17] is Mus musculus. The series can be described thus: Evaluated for seizure threshold test at a dose 30 mg/kg &MMT is the maximal metrazole threshold to tonic flexion. In kind it is functional. Put shortly:
as §3

The subject of series [18] is Mus musculus. The experiment in a line: Evaluated for seizure threshold test at a dose 30 mg/kg &MST is the metrazole seizure threshold to persistent clonus; I = Inactive. Also noted: dose 30 mg/kg. The format is functional, organism-based. The method in brief:
as §2

The test system of series [19] is Mus musculus. The series can be described thus: Evaluated for seizure threshold test at a dose 600 mg/kg &MST is the metrazole seizure threshold to persistent clonus. The format is functional. Put shortly:
as §3

Series [20] deals with Mus musculus. The series can be described thus: Evaluated for seizure threshold test at a dose 600 mg/kg &MMT is the maximal metrazole threshold to tonic flexion. In kind it is functional. The method in brief: as §2
For series [21], the system named is Mus musculus. The experiment in a line: Evaluated for seizure threshold test at a dose 300 mg/kg &MMT is the maximal metrazole threshold to tonic flexion; I = Inactive. In kind it is functional, organism-based. More on the design: dose 300 mg/kg. Put shortly: as §3
Series [22] has as its system Mus musculus. The series can be described thus: Evaluated for seizure threshold test at a dose 300 mg/kg &MST is the metrazole seizure threshold to persistent clonus. The format is functional. The method in brief: as §3

On to `CC1=NCC(=O)Nc2c1cc(C)c(C)c2C#N`, for which the ED50 result in series [1] is “inactive”. Moreover, the figures for the Change result in [2] and in series [3] were “Not significant” and 30%, respectively. The same compound registered an LD50 in [4] of 150 mg/kg. Also, in series [5], the TD50 is 70 mg/kg.

For the compound `Cc1cc(C(=O)c2ccccc2)c(O)c(C#N)c1C`, the ED50 entry in series [6] is “inactive”. For the same compound, the Change result in series [7] and in series [8] was “Not significant” each time. The TD50 result in series [9] is reported as “Not Active”.

Take `Cc1cc2c(-c3ccccc3)nc(O)nc2c(C#N)c1C`: in [6], the ED50 result was “inactive”. Further, the Change result in [7] and in series [8] was “Not significant” throughout. In series [9], the TD50 entry is “Not Active”.

In turn, `O=C1NC(=O)C(c2ccccc2)(c2ccccc2)N1` [PHENYTOIN] yielded a Ki in series [10] of 155 µM.

`O=C1CN=C(c2ccccc2)c2cc(Cl)ccc2N1` [NORDAZEPAM]: in [10], the Ki is 73 µM. In series [11], this compound registered an ED50 of 0.28 mg/kg. The Change entry in series [12] was “inactive”. For the same compound, the Change in series [13] is recorded as 48%; in series [14], 35%; in series [15] it was 70%.

Take `Cc1cc2c(c(C#N)c1C)NC=NC2C1CC1` (stereo unspecified): the ED50 result in series [6] is “inactive”. Besides, the Change result in [7] and in [8] was “Not significant” each time. Further, the TD50 result in series [9] was “Not Active”.

As for `Cc1cc2c(C)ncnc2c(C#N)c1C`, the IC50 entry in series [16] is given as “Not Active”. Also, the ED50 result in series [1] was “inactive”. For the same compound, the Change in series [17] is recorded as -24%. The Change result in series [18] was “inactive”. Besides, in series [4], the LD50 was found to be 150 mg/kg. For the same compound, in series [5], the TD50 is 45 mg/kg.

`Cc1cc2c(-c3ccccc3F)nc(O)nc2c(C#N)c1C`: in series [6], the ED50 result was “inactive”. Also, the Change result in series [7] and in series [8] was “Not significant” throughout. In [9], the TD50 entry is given as “Not Active”.

`Cc1cc(C(=O)C2CC2)c(N)c(C#N)c1C`: the Change is 23% in [19] and 37% in series [20]. The ED50 in series [11] was found to be 600 mg/kg. The TD50 in series [5] was more than 600 mg/kg.

As to `Cc1cc2c(C3CCCCC3)nc(O)nc2c(C#N)c1C`, the IC50 result in series [16] is recorded as “Not Active”. The Change entry in series [21] was “inactive”. The Change in series [22] turned out to be 44%. The compound also gave an ED50 in series [11] of 260 mg/kg. In addition, the TD50 in [5] was more than 600 mg/kg.

For the compound `CC1N=CNc2c1cc(-c1ccccc1)c(-c1ccccc1)c2C#N` (stereo unspecified), the ED50 result in series [6] was “inactive”. Further, the Change result in [7] and in series [8] was “Not significant” in each case. In addition, in series [9], the TD50 result is given as “Not Active”.

For the compound `Cc1cc(C(=O)c2ccccc2)c(N)c(C#N)c1C`, the ED50 entry in series [6] was “inactive”. Moreover, the Change entry in series [7] and in series [8] was “Not significant” in each case. In [9], the TD50 result is “Not Active”.
